In article PMC2688716 (European neuropsychopharmacology : the journal of the …, 2008):
Where a name gives a salt, the structure may show the parent alone.

Tests used:
male, Swiss Webster mice [1] = assay: Locomotor activity measurements; format: in vivo, mouse; settings: i.p.
NG108-15 cells = assay: Cytotoxicity; format: cell-based; settings: methamphetamine 10–300 μM; 24 h and 48 h; 37° C; P < 0.0001
male, Swiss Webster mice [2] = assay: Dopamine transporter; settings: 4 times at 2 h intervals
Serotonin transporter = Serotonin transporter (Rattus norvegicus, UniProt P31652); assay: Radioligand binding, serotonin transporter; settings: 0.2 nM [3H]paroxetine; nonspecific 1.5 μM imipramine; rat brainstem; 90 min at 25° C; in-house; >10,000 = less than 30% displacement
Serotonin transporter, sequence (P31652 whole entry): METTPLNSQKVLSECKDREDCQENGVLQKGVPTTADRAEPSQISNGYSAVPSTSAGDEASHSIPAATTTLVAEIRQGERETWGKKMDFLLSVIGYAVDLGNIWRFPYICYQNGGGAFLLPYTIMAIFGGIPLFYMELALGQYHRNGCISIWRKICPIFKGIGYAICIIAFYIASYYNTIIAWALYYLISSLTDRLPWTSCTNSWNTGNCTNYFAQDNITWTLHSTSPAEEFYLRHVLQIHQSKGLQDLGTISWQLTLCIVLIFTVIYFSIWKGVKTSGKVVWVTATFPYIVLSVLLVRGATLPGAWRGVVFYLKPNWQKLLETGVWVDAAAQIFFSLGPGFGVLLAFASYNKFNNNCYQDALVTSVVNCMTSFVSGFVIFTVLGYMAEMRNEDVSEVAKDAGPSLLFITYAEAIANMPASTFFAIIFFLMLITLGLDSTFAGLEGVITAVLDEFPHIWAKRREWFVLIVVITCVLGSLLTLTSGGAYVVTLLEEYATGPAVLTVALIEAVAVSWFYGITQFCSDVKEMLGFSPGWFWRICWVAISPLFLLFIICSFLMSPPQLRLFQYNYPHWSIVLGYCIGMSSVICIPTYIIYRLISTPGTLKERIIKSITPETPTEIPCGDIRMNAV

Melatonin receptor = assay: Radioligand binding, melatonin receptors; settings: 70 pM [125I]2-Iodomelatonin; nonspecific 0.1 μM 2-iodomelatonin; chicken brain; by NOVASCREEN; >10,000 = less than 30% displacement
In short: (§1)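 Run by a contract screening service. Binding was measured in tissue homogenates. Ki was calculated with the Cheng-Prusoff equation from separately determined Kd values and reported as mean ± SEM of replicate assays.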

[3] = biological target: Muscarinic, central receptor; assay: Radioligand binding, muscarinic central; settings: 0.15 nM [3H]QNB; nonspecific 0.1 μM atropine; rat cerebral cortex; by NOVASCREEN; >10,000 = less than 30% displacement
[4] = biological target: Muscarinic, peripheral receptor; assay: Radioligand binding, muscarinic peripheral; settings: 0.3 nM [3H]QNB; nonspecific 0.1 μM atropine; guinea pig bladder; by NOVASCREEN; >10,000 = less than 30% displacement
[5] = biological target: Calcium, type N ion channel (Rattus norvegicus, UniProt Q02294); assay: Radioligand binding, calcium channel type N; settings: 0.01 nM [125I]ω-conotoxin GVIA; nonspecific 0.1 μM ω-conotoxin GVIA; rat cerebral cortex; by NOVASCREEN; >10,000 = less than 30% displacement
Calcium, type N ion channel, sequence (P54287 whole entry): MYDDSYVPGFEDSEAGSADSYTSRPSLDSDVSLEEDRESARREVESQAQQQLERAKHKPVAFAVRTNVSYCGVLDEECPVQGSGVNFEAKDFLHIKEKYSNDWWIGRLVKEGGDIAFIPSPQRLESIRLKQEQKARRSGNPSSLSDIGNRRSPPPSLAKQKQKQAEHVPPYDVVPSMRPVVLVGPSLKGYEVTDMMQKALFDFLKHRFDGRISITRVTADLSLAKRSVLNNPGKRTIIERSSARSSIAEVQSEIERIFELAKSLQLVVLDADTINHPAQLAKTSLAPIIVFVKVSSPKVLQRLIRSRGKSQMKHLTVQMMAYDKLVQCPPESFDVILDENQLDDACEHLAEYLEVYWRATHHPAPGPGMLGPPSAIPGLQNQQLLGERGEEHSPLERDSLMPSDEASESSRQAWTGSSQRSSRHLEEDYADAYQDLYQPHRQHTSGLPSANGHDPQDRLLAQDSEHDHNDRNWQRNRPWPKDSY
Calcium, type N ion channel, sequence (P54290 945-1091, further chain): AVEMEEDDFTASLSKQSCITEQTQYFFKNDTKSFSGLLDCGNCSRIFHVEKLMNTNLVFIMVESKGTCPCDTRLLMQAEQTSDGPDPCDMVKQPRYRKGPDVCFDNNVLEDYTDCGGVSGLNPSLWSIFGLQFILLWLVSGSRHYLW
Calcium, type N ion channel, sequence (Q02294 whole entry): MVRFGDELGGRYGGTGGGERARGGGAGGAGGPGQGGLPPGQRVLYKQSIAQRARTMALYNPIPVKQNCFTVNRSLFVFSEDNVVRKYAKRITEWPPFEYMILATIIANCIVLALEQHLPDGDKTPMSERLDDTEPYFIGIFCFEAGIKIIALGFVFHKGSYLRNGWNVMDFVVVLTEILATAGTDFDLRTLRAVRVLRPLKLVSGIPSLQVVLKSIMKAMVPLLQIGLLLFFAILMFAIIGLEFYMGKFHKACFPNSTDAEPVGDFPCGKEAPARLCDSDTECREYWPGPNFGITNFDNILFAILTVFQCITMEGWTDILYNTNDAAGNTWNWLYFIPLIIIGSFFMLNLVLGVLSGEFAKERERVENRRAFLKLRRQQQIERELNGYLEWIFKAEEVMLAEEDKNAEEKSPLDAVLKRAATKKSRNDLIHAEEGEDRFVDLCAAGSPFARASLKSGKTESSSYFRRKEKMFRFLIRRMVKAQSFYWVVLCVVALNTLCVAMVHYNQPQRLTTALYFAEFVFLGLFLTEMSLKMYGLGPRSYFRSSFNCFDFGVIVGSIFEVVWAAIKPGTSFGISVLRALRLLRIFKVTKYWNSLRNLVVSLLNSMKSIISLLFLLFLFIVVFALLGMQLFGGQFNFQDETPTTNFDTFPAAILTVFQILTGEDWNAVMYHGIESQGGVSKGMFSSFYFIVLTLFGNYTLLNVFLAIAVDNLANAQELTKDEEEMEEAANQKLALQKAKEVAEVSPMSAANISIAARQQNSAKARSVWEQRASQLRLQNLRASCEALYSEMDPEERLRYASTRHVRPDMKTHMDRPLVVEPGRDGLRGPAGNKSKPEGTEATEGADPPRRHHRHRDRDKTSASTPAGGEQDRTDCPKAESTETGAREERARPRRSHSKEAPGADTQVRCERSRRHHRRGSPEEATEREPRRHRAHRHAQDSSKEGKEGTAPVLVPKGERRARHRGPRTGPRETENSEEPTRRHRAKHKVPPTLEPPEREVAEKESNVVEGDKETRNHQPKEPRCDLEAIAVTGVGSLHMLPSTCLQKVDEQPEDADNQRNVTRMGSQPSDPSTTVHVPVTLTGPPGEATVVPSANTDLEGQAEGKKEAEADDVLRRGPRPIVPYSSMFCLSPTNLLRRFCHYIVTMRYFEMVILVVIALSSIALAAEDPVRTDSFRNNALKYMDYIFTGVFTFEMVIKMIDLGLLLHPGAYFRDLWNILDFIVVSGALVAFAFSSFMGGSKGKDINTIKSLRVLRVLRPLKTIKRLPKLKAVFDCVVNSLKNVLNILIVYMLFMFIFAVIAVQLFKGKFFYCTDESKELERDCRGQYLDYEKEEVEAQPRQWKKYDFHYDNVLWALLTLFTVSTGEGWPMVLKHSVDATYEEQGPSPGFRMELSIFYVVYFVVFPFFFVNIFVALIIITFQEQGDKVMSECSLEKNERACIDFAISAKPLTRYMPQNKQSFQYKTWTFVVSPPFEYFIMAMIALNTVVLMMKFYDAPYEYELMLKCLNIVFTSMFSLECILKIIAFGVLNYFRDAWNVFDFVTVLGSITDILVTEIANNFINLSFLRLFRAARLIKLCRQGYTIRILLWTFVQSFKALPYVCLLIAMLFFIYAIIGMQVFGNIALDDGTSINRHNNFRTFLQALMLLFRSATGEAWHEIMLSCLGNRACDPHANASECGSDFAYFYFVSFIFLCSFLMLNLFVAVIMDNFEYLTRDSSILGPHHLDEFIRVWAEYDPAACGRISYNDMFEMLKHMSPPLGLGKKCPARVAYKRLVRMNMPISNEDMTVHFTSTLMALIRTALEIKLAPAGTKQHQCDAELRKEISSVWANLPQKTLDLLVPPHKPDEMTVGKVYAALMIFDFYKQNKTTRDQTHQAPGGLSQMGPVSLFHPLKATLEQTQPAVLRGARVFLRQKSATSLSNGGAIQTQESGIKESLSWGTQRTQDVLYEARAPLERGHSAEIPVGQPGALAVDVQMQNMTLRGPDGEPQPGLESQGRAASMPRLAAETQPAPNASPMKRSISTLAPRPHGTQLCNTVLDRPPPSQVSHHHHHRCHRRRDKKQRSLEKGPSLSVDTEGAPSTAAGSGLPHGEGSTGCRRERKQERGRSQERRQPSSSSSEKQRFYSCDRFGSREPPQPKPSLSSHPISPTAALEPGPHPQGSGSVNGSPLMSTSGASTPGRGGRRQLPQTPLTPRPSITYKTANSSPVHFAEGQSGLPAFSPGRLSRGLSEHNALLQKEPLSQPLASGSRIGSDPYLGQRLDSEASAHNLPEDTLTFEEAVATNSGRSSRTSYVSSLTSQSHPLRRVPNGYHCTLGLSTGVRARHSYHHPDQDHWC
Calcium, type N ion channel, sequence (P54290 25-944, further chain): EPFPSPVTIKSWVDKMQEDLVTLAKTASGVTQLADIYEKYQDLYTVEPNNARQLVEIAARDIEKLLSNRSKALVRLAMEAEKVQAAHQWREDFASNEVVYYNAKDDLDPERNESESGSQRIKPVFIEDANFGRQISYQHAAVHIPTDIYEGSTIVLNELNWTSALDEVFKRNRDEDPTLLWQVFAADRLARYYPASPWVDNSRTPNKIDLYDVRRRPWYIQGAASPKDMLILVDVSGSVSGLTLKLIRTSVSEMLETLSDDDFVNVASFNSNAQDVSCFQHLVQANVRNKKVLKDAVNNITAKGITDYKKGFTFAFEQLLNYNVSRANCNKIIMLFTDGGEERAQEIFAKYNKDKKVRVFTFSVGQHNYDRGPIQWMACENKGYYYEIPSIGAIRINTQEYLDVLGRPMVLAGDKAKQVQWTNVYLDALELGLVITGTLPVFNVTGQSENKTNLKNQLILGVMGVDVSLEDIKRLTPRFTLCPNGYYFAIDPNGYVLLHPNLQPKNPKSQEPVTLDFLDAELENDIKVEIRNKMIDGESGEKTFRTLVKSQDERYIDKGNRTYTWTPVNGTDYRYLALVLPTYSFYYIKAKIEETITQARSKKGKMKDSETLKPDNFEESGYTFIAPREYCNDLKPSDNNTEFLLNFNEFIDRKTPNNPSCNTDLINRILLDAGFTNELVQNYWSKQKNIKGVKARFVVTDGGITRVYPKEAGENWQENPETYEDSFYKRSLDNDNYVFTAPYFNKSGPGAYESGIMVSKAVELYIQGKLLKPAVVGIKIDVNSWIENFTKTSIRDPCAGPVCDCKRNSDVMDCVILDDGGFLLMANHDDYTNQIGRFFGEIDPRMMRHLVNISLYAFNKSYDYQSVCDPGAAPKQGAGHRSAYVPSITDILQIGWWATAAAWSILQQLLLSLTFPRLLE

[6] = biological target: Potassium, ATP-sensitive ion channel; assay: Radioligand binding, ATP-sensitive potassium channel; settings: 0.2 nM [3H]glibenclamide; nonspecific 0.1 μM glibenclamide; rat cerebral cortex; by NOVASCREEN; >10,000 = less than 30% displacement
In short: as §1

male, Swiss Webster mice [7] = assay: Dopamine assay, striatum; format: in vivo, mouse; settings: AC927 10 mg/kg pretreatment + methamphetamine 5 mg/kg; Tukey q=5.58, P < 0.01
male, Swiss Webster mice [8] = assay: Dopamine assay, cerebellum; format: in vivo, mouse; settings: AC927 10 mg/kg pretreatment + methamphetamine 5 mg/kg; Tukey q=4.55, P < 0.05
male, Swiss Webster mice [9] = assay: Core body temperature measurements; format: in vivo, mouse; settings: AC927 5–20 mg/kg, i.p., 4 times at 2 h intervals; measured 1 h after each injection
[10] = ref Matsumoto and Mack, 2001; Matsumoto et al., 2002, 2003; cited from earlier work
tumor cells = settings: through a σ receptor-mediated mechanism; ref Crawford et al., 2002; cited from earlier work

## CN[C@@H](C)Cc1ccccc1 [Methamphetamine, Methamphetamine hydrochloride, reference compound]
male, Swiss Webster mice [1]; methamphetamine 0–1 mg/kg, activity quantified for 30 min, F(3,34)=5.93, P < 0.005
  Locomotor activity, dose response of methamphetamine: progressive increase in locomotor activity
male, Swiss Webster mice [1]; methamphetamine 1 mg/kg, Dunnett q=3.61, P < 0.01
  Locomotor activity vs. saline control: differed significantly from the saline control
NG108-15 cells
  Cytotoxicity (cell morphology score), methamphetamine: concentration dependent increase in neurotoxicity
male, Swiss Webster mice [2]; methamphetamine 5 mg/kg, i.p., one week later, q=14.26, P < 0.001
  DAT immunoreactivity in striatum, methamphetamine: significant reduction in DAT immunoreactivity

## O=C(O)C(=O)O.c1ccc(CCN2CCCCC2)cc1 [AC927, N-phenethylpiperidine oxalate]
Serotonin transporter
  Ki: > 10 µM
Melatonin receptor
  Ki: > 10 µM
[3]
  Ki: > 10 µM
[4]
  Ki: > 10 µM
[5]
  Ki: > 10 µM
[6]
  Ki: > 10 µM
male, Swiss Webster mice [1]; AC927 0–20 mg/kg, activity quantified for 30 min, F(2,23)=7.45, P < 0.005
  Locomotor activity, dose response of AC927 alone: dose dependently decreased locomotor activity
male, Swiss Webster mice [1]; AC927 alone 10 mg/kg, q=1.09, n.s.
  Locomotor activity vs. saline control: did not differ significantly from the saline control
male, Swiss Webster mice [1]; AC927 alone 20 mg/kg, q=3.80, P < 0.01
  Locomotor activity vs. saline control: differed significantly from the saline control
male, Swiss Webster mice [7]
  Methamphetamine-induced striatal dopamine depletion, AC927 10 mg/kg: significantly attenuated
male, Swiss Webster mice [8]
  Methamphetamine-induced cerebellar dopamine depletion, AC927 10 mg/kg: significantly attenuated
male, Swiss Webster mice [9]
  Core body temperature, AC927 alone: did not significantly change core body temperature
[10]
  Acute locomotor stimulant effects of cocaine: significantly attenuate the acute locomotor stimulant effects of cocaine
Tumor cells
  Apoptosis in tumor cells: attenuate apoptosis in tumor cells
male, Swiss Webster mice [2]; AC927 10 mg/kg, i.p. + saline, q=3.56, n.s.
  DAT immunoreactivity in striatum, AC927 alone: no significant effects on DAT expression
